Results taken from ChEMBL document CHEMBL1629611, “Activity of levofloxacin alone and in combination with a DnaK inhibitor against gram-negative rods, including levofloxacin-resistant strains” (2009).
Bridges are numbered along the chain shown (N, C = ends). Roman numbers before positions name the chains, in order. [ ]: non-standard residue; d: D form. NMeR = CN[C@@H](CCCNC(=N)N)C(=O)O; Api = NC1(C(=O)O)CCNCC1; Dab = NCC[C@H](N)C(=O)O

Columns and labels:
Type in all cases: functional
Escherichia coli [1] = assay: Antimicrobial activity against Escherichia coli E409 by broth macrodilution method
How it was run: (§1)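 CLSI-approved broth macrodilution in one-quarter-strength cation-adjusted Mueller Hinton broth. Each drug was tested alone against each clinical gram-negative isolate to give the MIC. Strains were stored frozen at −70°C in double-strength skim milk before testing.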

Klebsiella pneumoniae [2] = assay: Antimicrobial activity against Klebsiella pneumoniae E368 by broth macrodilution method; how it was run: as §1
Escherichia coli [3] = assay: Antimicrobial activity against Escherichia coli E436 by broth macrodilution method; how it was run: as §1
Escherichia coli [4] = assay: Antimicrobial activity against Escherichia coli E395 by broth macrodilution method
How it was run: (§2)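 MIC by CLSI-approved broth macrodilution in one-quarter-strength cation-adjusted Mueller Hinton broth, each drug tested alone. Clinical gram-negative isolates were stored frozen at −70°C in double-strength skim milk before testing.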

Escherichia coli [5] = assay: Antimicrobial activity against Escherichia coli E394 by broth macrodilution method; how it was run: as §1
Escherichia coli [6] = assay: Antimicrobial activity against Escherichia coli E393 by broth macrodilution method; how it was run: as §2
Enterobacter cloacae [7] = assay: Antimicrobial activity against Enterobacter cloacae E397 by broth macrodilution method; how it was run: as §2
Escherichia coli [8] = assay: Antimicrobial activity against Escherichia coli E396 by broth macrodilution method; how it was run: as §2
Klebsiella pneumoniae [9] = assay: Antimicrobial activity against Klebsiella pneumoniae E411 by broth macrodilution method; how it was run: as §1
Klebsiella pneumoniae [10] = assay: Antimicrobial activity against Klebsiella pneumoniae E363 by broth macrodilution method; how it was run: as §2
Klebsiella pneumoniae [11] = assay: Antimicrobial activity against Klebsiella pneumoniae E353 by broth macrodilution method; how it was run: as §1
Enterobacter cloacae [12] = assay: Antimicrobial activity against Enterobacter cloacae E373 by broth macrodilution method; how it was run: as §2
Escherichia coli [13] = assay: Antimicrobial activity against Escherichia coli E434 by broth macrodilution method; how it was run: as §1
Klebsiella pneumoniae [14] = assay: Antimicrobial activity against Klebsiella pneumoniae E431 by broth macrodilution method; how it was run: as §1
Escherichia coli [15] = assay: Antimicrobial activity against Escherichia coli E425 by broth macrodilution method; how it was run: as §1
Klebsiella pneumoniae [16] = assay: Antimicrobial activity against Klebsiella pneumoniae E367 by broth macrodilution method; how it was run: as §1
Klebsiella pneumoniae [17] = assay: Antimicrobial activity against Klebsiella pneumoniae E370 by broth macrodilution method; how it was run: as §1
Klebsiella pneumoniae [18] = assay: Antimicrobial activity against Klebsiella pneumoniae E422 by broth macrodilution method; how it was run: as §2
Klebsiella pneumoniae [19] = assay: Antimicrobial activity against Klebsiella pneumoniae E364 by broth macrodilution method; how it was run: as §1
Escherichia coli [20] = assay: Antimicrobial activity against Escherichia coli E408 by broth macrodilution method; how it was run: as §1
Klebsiella pneumoniae [21] = assay: Antimicrobial activity against Klebsiella pneumoniae E427 by broth macrodilution method; how it was run: as §1
Escherichia coli [22] = assay: Antimicrobial activity against Escherichia coli E351 by broth macrodilution method; how it was run: as §2
Escherichia coli [23] = assay: Antimicrobial activity against Escherichia coli E413 by broth macrodilution method; how it was run: as §1
Pseudomonas aeruginosa [24] = assay: Antimicrobial activity against Pseudomonas aeruginosa P335 by broth macrodilution method; how it was run: as §2
Citrobacter freundii [25] = assay: Antimicrobial activity against Citrobacter freundii E400 by broth macrodilution method; how it was run: as §1
Klebsiella pneumoniae [26] = assay: Antimicrobial activity against Klebsiella pneumoniae E369 by broth macrodilution method; how it was run: as §1
Escherichia coli [27] = assay: Antimicrobial activity against Escherichia coli E410 by broth macrodilution method; how it was run: as §2
Escherichia coli [28] = assay: Antimicrobial activity against Escherichia coli E424 by broth macrodilution method; how it was run: as §1
Escherichia coli [29] = assay: Antimicrobial activity against Escherichia coli E435 by broth macrodilution method; how it was run: as §1
Citrobacter freundii [30] = assay: Antimicrobial activity against Citrobacter freundii E384 by broth macrodilution method; how it was run: as §2
Klebsiella pneumoniae [31] = assay: Antimicrobial activity against Klebsiella pneumoniae E433 by broth macrodilution method; how it was run: as §2
Escherichia coli [32] = assay: Antimicrobial activity against Escherichia coli E412 by broth macrodilution method; how it was run: as §1
Klebsiella pneumoniae [33] = assay: Antimicrobial activity against Klebsiella pneumoniae E372 by broth macrodilution method; how it was run: as §1
Klebsiella pneumoniae [34] = assay: Antimicrobial activity against Klebsiella pneumoniae E354 by broth macrodilution method; how it was run: as §2
Escherichia coli [35] = assay: Antimicrobial activity against Escherichia coli E430 by broth macrodilution method; how it was run: as §1
Klebsiella pneumoniae [36] = assay: Antimicrobial activity against Klebsiella pneumoniae E426 by broth macrodilution method; how it was run: as §1
Klebsiella pneumoniae [37] = assay: Antimicrobial activity against Klebsiella pneumoniae E371 by broth macrodilution method; how it was run: as §1
Escherichia coli [38] = assay: Antimicrobial activity against Escherichia coli E341 by broth macrodilution method; how it was run: as §2
Escherichia coli [39] = assay: Antimicrobial activity against Escherichia coli E437 by broth macrodilution method; how it was run: as §2
Klebsiella pneumoniae [40] = assay: Antimicrobial activity against Klebsiella pneumoniae E366 by broth macrodilution method; how it was run: as §2
Escherichia coli [41] = assay: Antimicrobial activity against Escherichia coli E346 by broth macrodilution method; how it was run: as §2
Klebsiella pneumoniae [42] = assay: Antimicrobial activity against Klebsiella pneumoniae E356 by broth macrodilution method; how it was run: as §2
Klebsiella pneumoniae [43] = assay: Antimicrobial activity against Klebsiella pneumoniae E428 by broth macrodilution method; how it was run: as §2
Klebsiella pneumoniae [44] = assay: Antimicrobial activity against Klebsiella pneumoniae E418 by broth macrodilution method; how it was run: as §2
Escherichia coli [45] = assay: Antimicrobial activity against Escherichia coli E342 by broth macrodilution method; how it was run: as §2
Klebsiella pneumoniae [46] = assay: Antimicrobial activity against Klebsiella pneumoniae E362 by broth macrodilution method; how it was run: as §2
Klebsiella pneumoniae [47] = assay: Antimicrobial activity against Klebsiella pneumoniae E432 by broth macrodilution method; how it was run: as §2
Escherichia coli [48] = assay: Antimicrobial activity against Escherichia coli E439 by broth macrodilution method; how it was run: as §2
Escherichia coli [49] = assay: Antimicrobial activity against Escherichia coli E438 by broth macrodilution method; how it was run: as §2
Pseudomonas aeruginosa [50] = assay: Antimicrobial activity against Pseudomonas aeruginosa P330 by broth macrodilution method; how it was run: as §2

## C[C@H]1COc2c(N3CCN(C)CC3)c(F)cc3c(=O)c(C(=O)O)cn1c23.C[C@H]1COc2c(N3CCN(C)CC3)c(F)cc3c(=O)c(C(=O)O)cn1c23.O [LEVOFLOXACIN]
Escherichia coli [1]
  MIC: 8 µg/mL
Klebsiella pneumoniae [2]
  MIC: 8 µg/mL
Escherichia coli [3]
  MIC: 0.125 µg/mL
Escherichia coli [4]
  MIC: 16 µg/mL
Escherichia coli [5]
  MIC: 32 µg/mL
Escherichia coli [6]
  MIC: 16 µg/mL
Enterobacter cloacae [7]
  MIC: 16 µg/mL
Escherichia coli [8]
  MIC: 16 µg/mL
Klebsiella pneumoniae [9]
  MIC: 2 µg/mL
Klebsiella pneumoniae [10]
  MIC: 0.06 µg/mL
Klebsiella pneumoniae [11]
  MIC: 0.25 µg/mL
Enterobacter cloacae [12]
  MIC: 0.06 µg/mL
Escherichia coli [13]
  MIC: 0.125 µg/mL
Klebsiella pneumoniae [14]
  MIC: 4 µg/mL
Escherichia coli [15]
  MIC: 2 µg/mL
Klebsiella pneumoniae [16]
  MIC: 0.25 µg/mL
Klebsiella pneumoniae [17]
  MIC: 32 µg/mL
Klebsiella pneumoniae [18]
  MIC: 16 µg/mL
Klebsiella pneumoniae [19]
  MIC: 2 µg/mL
Escherichia coli [20]
  MIC: 32 µg/mL
Klebsiella pneumoniae [21]
  MIC: 2 µg/mL
Escherichia coli [22]
  MIC: 16 µg/mL
Escherichia coli [23]
  MIC: 8 µg/mL
Pseudomonas aeruginosa [24]
  MIC: 16 µg/mL
Citrobacter freundii [25]
  MIC: 32 µg/mL
Klebsiella pneumoniae [26]
  MIC: 64 µg/mL
Escherichia coli [27]
  MIC: 4 µg/mL
Escherichia coli [28]
  MIC: 0.25 µg/mL
Escherichia coli [29]
  MIC: 0.125 µg/mL
Citrobacter freundii [30]
  MIC: 0.125 µg/mL
Klebsiella pneumoniae [31]
  MIC: 16 µg/mL
Escherichia coli [32]
  MIC: 8 µg/mL
Klebsiella pneumoniae [33]
  MIC: 0.25 µg/mL
Klebsiella pneumoniae [34]
  MIC: 16 µg/mL
Escherichia coli [35]
  MIC: 0.125 µg/mL
Klebsiella pneumoniae [36]
  MIC: 4 µg/mL
Klebsiella pneumoniae [37]
  MIC: 32 µg/mL

## I: H-[Api]DKGSYLPRPTPPRPIYN[NMeR]N[Dab]-NH2 / II: H-[Api]DKGSYLPRPTPPRPIYN[NMeR]N (amide I:21-II:C)
Escherichia coli [1]
  MIC: 16 µg/mL
Klebsiella pneumoniae [2]
  MIC: 8 µg/mL
Escherichia coli [38]
  MIC: 16 µg/mL
Escherichia coli [3]
  MIC: 8 µg/mL
Escherichia coli [4]
  MIC: 32 µg/mL
Escherichia coli [5]
  MIC: 32 µg/mL
Escherichia coli [6]
  MIC: 16 µg/mL
Escherichia coli [39]
  MIC: 4 µg/mL
Enterobacter cloacae [7]
  MIC: 8 µg/mL
Klebsiella pneumoniae [40]
  MIC: 16 µg/mL
Escherichia coli [8]
  MIC: 16 µg/mL
Klebsiella pneumoniae [9]
  MIC: 8 µg/mL
Escherichia coli [41]
  MIC: 64 µg/mL
Klebsiella pneumoniae [10]
  MIC: 4 µg/mL
Klebsiella pneumoniae [11]
  MIC: 4 µg/mL
Enterobacter cloacae [12]
  MIC: 4 µg/mL
Klebsiella pneumoniae [42]
  MIC: 8 µg/mL
Escherichia coli [13]
  MIC: 8 µg/mL
Klebsiella pneumoniae [14]
  MIC: 4 µg/mL
Klebsiella pneumoniae [43]
  MIC: 8 µg/mL
Escherichia coli [15]
  MIC: 32 µg/mL
Klebsiella pneumoniae [16]
  MIC: 16 µg/mL
Klebsiella pneumoniae [17]
  MIC: 4 µg/mL
Klebsiella pneumoniae [18]
  MIC: 32 µg/mL
Klebsiella pneumoniae [19]
  MIC: 8 µg/mL
Escherichia coli [20]
  MIC: 16 µg/mL
Klebsiella pneumoniae [21]
  MIC: 8 µg/mL
Escherichia coli [22]
  MIC: 32 µg/mL
Escherichia coli [23]
  MIC: 32 µg/mL
Pseudomonas aeruginosa [24]
  MIC: 128 µg/mL
Klebsiella pneumoniae [44]
  MIC: 8 µg/mL
Citrobacter freundii [25]
  MIC: 8 µg/mL
Escherichia coli [45]
  MIC: 256 µg/mL
Klebsiella pneumoniae [26]
  MIC: 8 µg/mL
Escherichia coli [27]
  MIC: 4 µg/mL
Escherichia coli [28]
  MIC: 64 µg/mL
Escherichia coli [29]
  MIC: 8 µg/mL
Citrobacter freundii [30]
  MIC: 512 µg/mL
Klebsiella pneumoniae [46]
  MIC: 4 µg/mL
Klebsiella pneumoniae [31]
  MIC: 8 µg/mL
Escherichia coli [32]
  MIC: 8 µg/mL
Klebsiella pneumoniae [33]
  MIC: 4 µg/mL
Klebsiella pneumoniae [47]
  MIC: 128 µg/mL
Klebsiella pneumoniae [34]
  MIC: 8 µg/mL
Escherichia coli [35]
  MIC: 16 µg/mL
Klebsiella pneumoniae [36]
  MIC: 4 µg/mL
Klebsiella pneumoniae [37]
  MIC: 32 µg/mL
Escherichia coli [48]
  MIC: 8 µg/mL
Escherichia coli [49]
  MIC: 8 µg/mL
Pseudomonas aeruginosa [50]
  MIC: 256 µg/mL
